Experimental data as given in ChEMBL document CHEMBL1128472, “Reversible inhibitors of the gastric (H+/K+)-ATPase. 5. Substituted 2,4-diaminoquinazolines and thienopyrimidines” (J Med Chem, 1995).
Each block holds one compound with its values, some of them ahead of it.

Experiments:
Canis familiaris [1] = experiment: % inhibition of Histamine-stimulated gastric acid secretion in Heidenhain pouch dog 4 uM/kg, on peroral administration of the compound.; format: functional, Canis lupus familiaris, Stomach
Procedure, shortened: (§1)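 Heidenhain pouch dogs with histamine-stimulated acid secretion; compound given orally as a dry powder in a hard gelatin capsule; inhibition of acid secretion measured.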

Rattus norvegicus [2] = experiment: Inhibition of pentagastrin stimulated gastric acid secretion in anesthetized rat on iv administration of the compound.; format: functional; conditions: Stomach
Procedure, shortened: (§2)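 Anaesthetized rat with lumen-perfused stomach; acid secretion induced by pentagastrin; compound given intravenously; inhibition of acid output recorded.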

[3] = target: Potassium-transporting ATPase (Sus scrofa, UniProt P19156); experiment: Inhibition of K+ stimulated gastric ATPase activity; format: tissue-based, Stomach
Sequence of Potassium-transporting ATPase (P18434 whole entry): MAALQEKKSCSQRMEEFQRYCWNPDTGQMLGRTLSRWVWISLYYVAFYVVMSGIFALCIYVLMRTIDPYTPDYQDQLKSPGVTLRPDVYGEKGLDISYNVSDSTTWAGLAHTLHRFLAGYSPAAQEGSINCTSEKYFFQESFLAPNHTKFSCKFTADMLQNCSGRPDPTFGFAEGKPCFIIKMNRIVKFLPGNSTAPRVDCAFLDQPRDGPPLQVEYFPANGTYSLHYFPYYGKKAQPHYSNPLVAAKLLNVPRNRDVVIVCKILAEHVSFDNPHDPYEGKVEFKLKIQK
Sequence of Potassium-transporting ATPase (P19156 whole entry): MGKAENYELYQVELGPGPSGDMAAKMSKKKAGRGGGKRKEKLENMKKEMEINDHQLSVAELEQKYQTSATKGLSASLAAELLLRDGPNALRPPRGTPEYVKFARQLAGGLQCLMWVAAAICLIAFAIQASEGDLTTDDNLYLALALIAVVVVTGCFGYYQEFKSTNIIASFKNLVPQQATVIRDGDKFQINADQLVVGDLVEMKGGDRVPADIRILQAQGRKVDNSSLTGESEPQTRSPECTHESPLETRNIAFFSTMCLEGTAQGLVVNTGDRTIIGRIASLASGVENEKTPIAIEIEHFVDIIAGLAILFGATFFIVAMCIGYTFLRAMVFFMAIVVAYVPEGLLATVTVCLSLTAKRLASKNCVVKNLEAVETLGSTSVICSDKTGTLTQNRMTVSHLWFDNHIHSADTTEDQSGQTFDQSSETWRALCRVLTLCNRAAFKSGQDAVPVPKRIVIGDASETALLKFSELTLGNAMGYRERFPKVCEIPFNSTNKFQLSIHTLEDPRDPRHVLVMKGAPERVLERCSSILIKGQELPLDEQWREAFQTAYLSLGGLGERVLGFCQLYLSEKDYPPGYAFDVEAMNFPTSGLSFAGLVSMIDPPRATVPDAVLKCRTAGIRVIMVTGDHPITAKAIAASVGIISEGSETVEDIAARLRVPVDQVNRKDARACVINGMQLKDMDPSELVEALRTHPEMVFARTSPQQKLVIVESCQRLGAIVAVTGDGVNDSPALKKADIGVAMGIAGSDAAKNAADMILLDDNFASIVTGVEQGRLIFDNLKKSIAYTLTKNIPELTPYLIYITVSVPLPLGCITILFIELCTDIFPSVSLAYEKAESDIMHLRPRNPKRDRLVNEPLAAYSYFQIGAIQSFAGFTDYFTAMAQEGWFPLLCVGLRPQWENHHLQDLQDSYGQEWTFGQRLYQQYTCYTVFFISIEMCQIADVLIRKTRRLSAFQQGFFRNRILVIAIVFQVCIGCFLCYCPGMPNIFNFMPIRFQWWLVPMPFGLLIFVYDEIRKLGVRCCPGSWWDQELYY
Procedure, shortened: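 K+-stimulated ATPase activity measured in a lyophilized gastric vesicle preparation at pH 7; enzyme concentration estimated at around 2 nM from 32P-ATP binding.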

Canis familiaris [4] = experiment: % inhibition of Histamine-stimulated gastric acid secretion in Heidenhain pouch dog 1 uM/kg, on iv administration of the compound.; format: functional, Canis lupus familiaris, Stomach
[5] = target: T1, Potassium-transporting ATPase (Rattus norvegicus) (UniProt P09626+P18598); experiment: Inhibition of pentagastrin stimulated gastric acid secretion in anesthetized rat 10 uM/kg, on iv administration of the compound.; format: functional, organism-based; conditions: Stomach; procedure, shortened: as §2
Canis familiaris [6] = experiment: Histamine-stimulated gastric acid secretion in Heidenhain pouch dog at 1uM/Kg, on iv administration of the compound; format: functional, Canis lupus familiaris, Stomach
Canis familiaris [7] = experiment: Histamine-stimulated gastric acid secretion in Heidenhain pouch dog at 4uM/Kg, on oral administration of the compound
Rattus norvegicus [8] = experiment: Inhibition of pentagastrin stimulated gastric acid secretion in anesthetized rat on 10 uM/kg, iv administration of the compound.; format: functional, Stomach; procedure, shortened: as §2
Rattus norvegicus [9] = experiment: Inhibition of pentagastrin stimulated gastric acid secretion in anesthetized rat at 10 uM/kg, on iv administration of the compound.; format: functional, Stomach; procedure, shortened: as §2
[10] = target: T1, Potassium-transporting ATPase (Rattus norvegicus); experiment: Inhibition of pentagastrin stimulated gastric acid secretion in anesthetized rat at 10 uM/kg; format: functional; conditions: Stomach; 10 umol/kg; procedure, shortened: as §2
Canis familiaris [11] = experiment: % inhibition of Histamine-stimulated gastric acid secretion in Heidenhain pouch dog at 4 uM/kg, on peroral administration of the compound.; format: functional, Canis lupus familiaris, Stomach; procedure, shortened: as §1
[12] = target: Potassium-transporting ATPase (Sus scrofa) (UniProt P18434+P19156); experiment: Inhibition of K+ stimulated gastric ATPase activity at 100 uM[…]; format: tissue-based; conditions: Stomach
Canis familiaris [13] = experiment: % inhibition of Histamine-stimulated gastric acid secretion in Heidenhain pouch dog at 1 uM/kg; format: functional, Canis lupus familiaris, Stomach
Canis familiaris [14] = experiment: % inhibition of Histamine-stimulated gastric acid secretion in Heidenhain pouch dog at 4 uM/kg; format: functional, Canis lupus familiaris, Stomach
Canis familiaris [15] = experiment: % inhibition of Histamine-stimulated gastric acid secretion in Heidenhain pouch dog at1uM/kg, on iv administration of the compound.; format: functional, Canis lupus familiaris, Stomach

SMILES: COc1cccc2c(N(C)c3ccccc3)nc(Nc3ccc(F)cc3C)nc12
- inhibition [5]: 94%
- Inhibition (Canis familiaris [1]): 32%
- IC50 [3]: 32 nM
- Inhibition (Canis familiaris [4]): 96%

SMILES: COc1cccc2c(Nc3ccccc3C)nc(NCc3ccccc3)nc12
- IC50 [3]: 2000 nM

SMILES: CN/C(=N\CCSCc1nc[nH]c1C)NC#N [CIMETIDINE]
- ED50 (Canis familiaris [6]): 1.7 µmol/kg
- ED50 (Canis familiaris [7]): 8.5 µmol/kg

SMILES: CCOC(=O)COc1cccc2c(N(C)c3ccccc3)nc(Nc3ccc(F)cc3C)nc12
- IC50 [3]: 130 nM
- Inhibition (Rattus norvegicus [8]): 39%

SMILES: CCCC(=O)c1cnc2c(OC)cccc2c1Nc1ccccc1C
- ED50 (Canis familiaris [6]): 0.26 µmol/kg
- ED50 (Canis familiaris [7]): 1.6 µmol/kg

SMILES: COc1cccc2c(N(C)c3ccccc3)nc(N(C)c3ccccc3)nc12
- IC50 [3]: 74 nM

SMILES: Cc1ccccc1Nc1nc(NCc2ccccc2)nc2ccccc12
- IC50 [3]: 510 nM

SMILES: Cc1ccccc1Nc1nc(N)nc2c(C)cccc12
- IC50 [3]: 240 nM
- inhibition [10]: 48%

SMILES: COc1cccc2c(Nc3ccccc3C)nc(NCc3nccs3)nc12
- IC50 [3]: 3800 nM
- inhibition [10]: 33%

SMILES: Cc1cc(F)ccc1Nc1nc(N(C)c2ccccc2)c2cccc(OCCCN(C)C)c2n1
- inhibition [5]: 68%
- Inhibition (Canis familiaris [1]): 0%
- IC50 [3]: 36 nM

SMILES: CN(c1ccccc1)c1nc(N)nc2ccccc12
- IC50 [3]: 3300 nM
- inhibition [10]: 17%

SMILES: Cc1cc(F)ccc1Nc1nc2c(C)cccc2c2c1CCN2c1ccccc1C
- IC50 [3]: 130 nM

SMILES: CCNc1nc(Nc2ccccc2C)c2ccccc2n1
- IC50 [3]: 1390 nM

SMILES: Cc1cc(F)ccc1Nc1nc(N(C)c2ccccc2)c2cc(OCCN(C)C)ccc2n1
- IC50 [3]: 1300 nM

SMILES: Cc1ccccc1Nc1nc(N(C)c2ccccc2C)nc2ccccc12
- IC50 [3]: 2000 nM
- inhibition [10]: 27%

SMILES: Cc1ccccc1Nc1nc(NCCO)nc2ccccc12
- IC50 [3]: 4600 nM
- inhibition [10]: 21%

SMILES: COc1cccc2c(N(C)c3ccccc3C)nc(Nc3ccc(F)cc3C)nc12
- IC50 [3]: 95 nM

SMILES: COc1cccc2c(Nc3ccccc3C)nc(Nc3ccccc3C)nc12
- IC50 [3]: 2500 nM

Continued, in another order:

- IC50 [3]: 21 nM
SMILES: Cc1cc(F)ccc1Nc1nc(N(C)c2ccccc2)c2ccccc2n1
- Inhibition (Canis familiaris [1]): 0%
- ED50 (Rattus norvegicus [2]): 1.94 µmol/kg
- Inhibition (Canis familiaris [4]): 79%

- inhibition [5]: 93%
- IC50 [3]: 35 nM
SMILES: Cc1ccccc1Nc1nc(N(C)c2ccccc2)c2cccc(OCCO)c2n1
- Inhibition (Canis familiaris [1]): 8%
- Inhibition (Canis familiaris [4]): 73%

- IC50 [3]: 18 nM
SMILES: Cc1cc(F)ccc1Nc1nc(N(C)c2ccccc2)c2cc(O)ccc2n1
- Inhibition (Canis familiaris [1]): 0%
- ED50 (Rattus norvegicus [2]): 1.5 µmol/kg
- Inhibition (Canis familiaris [4]): 97%

- IC50 [3]: 1300 nM
SMILES: CN(c1ccccc1)c1nc(N(C)c2ccccc2)c2ccsc2n1
- Inhibition (Rattus norvegicus [9]): 14%

- IC50 [3]: 34 nM
- inhibition [10]: 60%
SMILES: COc1ccc(N(C)c2nc(Nc3ccccc3C)nc3ccccc23)cc1
- Inhibition (Canis familiaris [11]): 12%

- inhibition [5]: 31%
- IC50 [3]: 41 nM
SMILES: Cc1cc(Cl)ccc1Nc1nc(N(C)c2ccccc2)c2ccccc2n1

- IC50 [3]: 320 nM
- inhibition [10]: 59%
SMILES: CCN(c1ccccc1)c1nc(Nc2ccccc2C)nc2ccccc12

- inhibition [5]: 23%
- IC50 [3]: 1070 nM
SMILES: Cc1cc(O)ccc1Nc1nc(N(C)c2ccccc2)c2ccccc2n1

- inhibition [12]: 27%
SMILES: Cc1ccccc1Nc1nc(Nc2ccccc2)c2ccsc2n1

- IC50 [3]: 130 nM
SMILES: Cc1cc(F)ccc1Nc1nc(N(C)c2ccccc2)c2ccsc2n1

- IC50 [3]: 120 nM
SMILES: Cc1ccccc1Nc1nc(N(C)c2ccc(F)cc2)c2ccccc2n1
- Inhibition (Rattus norvegicus [9]): 62%

- IC50 [3]: 510 nM
SMILES: Cc1ccccc1Nc1nc(N(C)c2ccccc2)c2ccsc2n1

- IC50 [3]: 34 nM
SMILES: Cc1cc(F)ccc1Nc1nc(N(C)c2ccccc2)c2sccc2n1
- Inhibition (Rattus norvegicus [9]): 49%

- IC50 [3]: 19 nM
SMILES: Cc1ccccc1Nc1nc(N(C)c2ccc(O)cc2)c2ccccc2n1

- IC50 [3]: 42 nM
SMILES: COc1cccc2c(N(C)c3ccccc3)nc(Nc3ccccc3C)nc12
- Inhibition (Canis familiaris [13]): 79%
- ED50 (Rattus norvegicus [2]): 1.39 µmol/kg
- Inhibition (Canis familiaris [14]): 44%

- IC50 [3]: 340 nM
SMILES: COc1ccc(Nc2nc(N(C)c3ccccc3)c3sccc3n2)c(C)c1

- IC50 [3]: 22 nM
- inhibition [10]: 79%
SMILES: Cc1ccccc1Nc1nc(N(C)c2ccccc2)c2ccccc2n1
- Inhibition (Canis familiaris [15]): 74%
- Inhibition (Canis familiaris [11]): 0%
